From ChEMBL document CHEMBL5678817, “FTBMT, a Novel and Selective GPR52 Agonist, Demonstrates Antipsychotic-Like and Procognitive Effects in Rodents, Revealing a Potential Therapeutic Agent for Schizophrenia” (J Pharmacol Exp Ther, 2017)
Active and inactive are the calls of the source. The calls are words filed in the database; no cut-off is given here.

Legend:
[1] = molecular target: G-protein coupled receptor 52 (Mus musculus) (UniProt P0C5J4); assay: Agonist activity at mouse GPR52 expressed in CHO cells assessed as increase in intracellular cAMP level upto 10 uM incubated for 30 mins by Alphascreen assay; type: functional, cell-based
How it was run: (§1)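 CHO cells stably expressing human, mouse or rat GPR52, plus naïve CHO cells, at 10,000 cells/well. Stimulated in cAMP assay buffer for 30 min at 37 °C. Intracellular cAMP read by AlphaScreen.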

[2] = molecular target: T1, G protein-coupled receptor 52 (Rattus norvegicus) (UniProt A0A8I5ZQK1); assay: Agonist activity at rat GPR52 expressed in CHO cells assessed as increase in intracellular cAMP level upto 10 uM incubated for 30 mins by Alphascreen assay; type: cell-based; how it was run: as §1
T1 sequence (A0A8I5ZQK1 as listed by the source): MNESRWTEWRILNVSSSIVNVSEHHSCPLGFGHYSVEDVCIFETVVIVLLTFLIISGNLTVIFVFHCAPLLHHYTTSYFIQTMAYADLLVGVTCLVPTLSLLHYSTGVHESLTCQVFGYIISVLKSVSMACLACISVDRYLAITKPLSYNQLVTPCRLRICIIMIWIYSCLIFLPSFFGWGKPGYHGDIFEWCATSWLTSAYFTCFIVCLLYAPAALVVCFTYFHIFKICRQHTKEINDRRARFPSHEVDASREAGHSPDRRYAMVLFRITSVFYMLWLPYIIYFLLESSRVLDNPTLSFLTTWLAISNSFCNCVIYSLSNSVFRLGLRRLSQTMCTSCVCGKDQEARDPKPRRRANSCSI

Homo sapiens [3] = species on record: Homo sapiens; assay: Inhibition of Ca2+ ATPase (unknown origin) at 10 uM relative to control
How it was run: (§2)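 Single-point screen at 10 μM across receptor, ion channel and enzyme binding or activity assays. Expressed as percent inhibition versus control; negative values denote stimulation.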

[4] = molecular target: Carbonic anhydrase 2 (Homo sapiens) (UniProt P00918); assay: Inhibition of Carbonic anhydrase II (unknown origin) at 10 uM relative to control; how it was run: as §2
[5] = molecular target: Polyunsaturated fatty acid 5-lipoxygenase (Homo sapiens) (UniProt P09917); assay: Inhibition of […] (unknown origin) at 10 uM relative to control
Chain of Polyunsaturated fatty acid 5-lipoxygenase (Homo sapiens) (P09917 whole entry): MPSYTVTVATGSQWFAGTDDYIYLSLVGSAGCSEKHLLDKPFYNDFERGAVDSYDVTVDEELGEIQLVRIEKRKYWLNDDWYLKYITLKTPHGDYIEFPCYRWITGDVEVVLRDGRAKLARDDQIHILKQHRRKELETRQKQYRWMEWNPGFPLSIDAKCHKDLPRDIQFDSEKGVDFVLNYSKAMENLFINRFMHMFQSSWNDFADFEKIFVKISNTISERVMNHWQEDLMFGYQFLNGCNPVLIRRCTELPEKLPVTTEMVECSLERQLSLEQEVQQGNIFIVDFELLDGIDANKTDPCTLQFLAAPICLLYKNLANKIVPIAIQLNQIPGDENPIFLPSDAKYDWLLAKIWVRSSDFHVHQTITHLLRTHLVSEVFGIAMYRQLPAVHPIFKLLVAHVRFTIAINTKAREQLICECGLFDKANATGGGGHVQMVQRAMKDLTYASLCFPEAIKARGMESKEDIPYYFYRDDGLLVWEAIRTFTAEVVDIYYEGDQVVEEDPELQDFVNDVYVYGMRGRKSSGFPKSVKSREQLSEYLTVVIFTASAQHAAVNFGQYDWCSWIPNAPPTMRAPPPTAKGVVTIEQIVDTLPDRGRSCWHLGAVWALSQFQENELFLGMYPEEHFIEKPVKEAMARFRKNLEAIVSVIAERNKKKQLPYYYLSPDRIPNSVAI
How it was run: (§3)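 Enzyme activity assays from the same 98-target biochemical panel. Single test concentration of 10 µM. Read-out is % inhibition of enzyme activity relative to control; negative percentages indicate activation of the enzyme.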

[6] = molecular target: MAO-A (amine oxidase [flavin-containing] A) (Homo sapiens, UniProt P21397); assay: Inhibition of MAO-A (unknown origin) at 10 uM relative to control; how it was run: as §3
[7] = molecular target: Interstitial collagenase (Homo sapiens) (UniProt P03956); assay: Inhibition of MMP1 (unknown origin) at 10 uM relative to control; how it was run: as §3
Chain of Interstitial collagenase (Homo sapiens) (P03956 whole entry): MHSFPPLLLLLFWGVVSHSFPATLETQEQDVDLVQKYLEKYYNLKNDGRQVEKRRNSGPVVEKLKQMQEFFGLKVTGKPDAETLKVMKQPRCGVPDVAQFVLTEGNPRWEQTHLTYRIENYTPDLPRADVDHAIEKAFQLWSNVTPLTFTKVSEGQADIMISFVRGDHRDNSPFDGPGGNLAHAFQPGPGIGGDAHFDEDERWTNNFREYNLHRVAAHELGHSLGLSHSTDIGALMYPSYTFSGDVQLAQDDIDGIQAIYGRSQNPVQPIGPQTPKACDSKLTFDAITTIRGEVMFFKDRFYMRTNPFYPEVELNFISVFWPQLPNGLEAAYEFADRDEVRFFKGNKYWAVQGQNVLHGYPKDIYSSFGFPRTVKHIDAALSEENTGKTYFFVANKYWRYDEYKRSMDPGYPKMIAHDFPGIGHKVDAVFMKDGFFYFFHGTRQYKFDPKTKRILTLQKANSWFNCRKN

[8] = molecular target: cGMP-specific 3',5'-cyclic phosphodiesterase (Homo sapiens) (UniProt O76074); assay: Inhibition of PDE5 (unknown origin) at 10 uM relative to control; how it was run: as §3
[9] = molecular target: cAMP and cAMP-inhibited cGMP 3',5'-cyclic phosphodiesterase 10A (Homo sapiens) (UniProt Q9Y233); assay: Inhibition of PDE10A1 (unknown origin) at 10 uM relative to control; how it was run: as §3
[10] = molecular target: Adenosine receptor A1 (Homo sapiens) (UniProt P30542); assay: Inhibition of Adenosine A1 receptor (unknown origin) at 10 uM relative to control; how it was run: as §2
Chain of Adenosine receptor A1 (Homo sapiens) (P30542 whole entry): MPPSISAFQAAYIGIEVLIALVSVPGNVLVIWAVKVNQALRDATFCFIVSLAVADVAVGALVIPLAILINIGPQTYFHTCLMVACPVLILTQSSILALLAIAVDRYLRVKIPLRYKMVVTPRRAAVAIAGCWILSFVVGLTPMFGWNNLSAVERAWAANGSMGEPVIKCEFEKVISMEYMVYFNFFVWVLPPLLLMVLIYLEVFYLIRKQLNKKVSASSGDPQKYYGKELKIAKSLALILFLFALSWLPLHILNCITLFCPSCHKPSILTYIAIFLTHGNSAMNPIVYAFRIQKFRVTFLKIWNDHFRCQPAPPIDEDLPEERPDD

[11] = molecular target: B1 bradykinin receptor (Homo sapiens) (UniProt P46663); assay: Inhibition of Bradykinin B1 receptor (unknown origin) at 10 uM relative to control; how it was run: as §2
Chain of B1 bradykinin receptor (Homo sapiens) (P46663 whole entry): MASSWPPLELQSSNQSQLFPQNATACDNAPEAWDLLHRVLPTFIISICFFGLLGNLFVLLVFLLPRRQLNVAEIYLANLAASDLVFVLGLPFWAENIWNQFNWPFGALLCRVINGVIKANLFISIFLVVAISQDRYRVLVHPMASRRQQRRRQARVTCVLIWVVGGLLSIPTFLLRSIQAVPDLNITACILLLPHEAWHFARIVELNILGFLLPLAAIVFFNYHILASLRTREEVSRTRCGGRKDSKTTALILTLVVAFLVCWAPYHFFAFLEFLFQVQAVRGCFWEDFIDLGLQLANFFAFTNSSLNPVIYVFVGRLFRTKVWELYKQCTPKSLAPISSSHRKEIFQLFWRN

Homo sapiens [12] = species on record: Homo sapiens; assay: Inhibition of strychnine-Glycine receptor (unknown origin) at 10 uM relative to control
How it was run: (§4)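 Binding and enzyme panel run by an outside contractor against receptors, ion channels and enzymes. Each assay used a single 10 μM test concentration, and results are expressed as percent inhibition. A negative value means stimulation of receptor activity or activation of enzyme activity.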

[13] = molecular target: Muscarinic acetylcholine receptor M2 (Homo sapiens) (UniProt P08172); assay: Inhibition of Muscarinic M2 receptor (unknown origin) at 10 uM relative to control
How it was run: (§5)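 Part of a 98-target external biochemical selectivity panel that used radioligand/receptor binding-type assays. Compound tested once at 10 µM. Results are reported as % inhibition versus control; negative values mean stimulation of receptor activity.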

[14] = molecular target: Mu-type opioid receptor (Homo sapiens) (UniProt P35372); assay: Inhibition of mu opioid receptor (unknown origin) at 10 uM relative to control; how it was run: as §4
Chain of Mu-type opioid receptor (Homo sapiens) (P35372 whole entry): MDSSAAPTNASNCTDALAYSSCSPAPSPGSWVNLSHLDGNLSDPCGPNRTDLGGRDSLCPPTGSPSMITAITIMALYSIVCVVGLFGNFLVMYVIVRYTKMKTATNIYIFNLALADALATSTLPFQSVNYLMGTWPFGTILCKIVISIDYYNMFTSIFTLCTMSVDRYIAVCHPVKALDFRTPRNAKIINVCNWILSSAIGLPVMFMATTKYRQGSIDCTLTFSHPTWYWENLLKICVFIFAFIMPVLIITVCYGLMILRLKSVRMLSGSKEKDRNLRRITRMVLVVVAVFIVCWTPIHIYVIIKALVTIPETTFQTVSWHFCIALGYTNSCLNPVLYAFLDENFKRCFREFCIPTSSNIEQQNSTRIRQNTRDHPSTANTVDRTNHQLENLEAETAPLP

[15] = molecular target: Progesterone receptor (Homo sapiens) (UniProt P06401); assay: Inhibition of Progesterone receptor (unknown origin) at 10 uM relative to control; how it was run: as §5
Chain of Progesterone receptor (Homo sapiens) (P06401 whole entry): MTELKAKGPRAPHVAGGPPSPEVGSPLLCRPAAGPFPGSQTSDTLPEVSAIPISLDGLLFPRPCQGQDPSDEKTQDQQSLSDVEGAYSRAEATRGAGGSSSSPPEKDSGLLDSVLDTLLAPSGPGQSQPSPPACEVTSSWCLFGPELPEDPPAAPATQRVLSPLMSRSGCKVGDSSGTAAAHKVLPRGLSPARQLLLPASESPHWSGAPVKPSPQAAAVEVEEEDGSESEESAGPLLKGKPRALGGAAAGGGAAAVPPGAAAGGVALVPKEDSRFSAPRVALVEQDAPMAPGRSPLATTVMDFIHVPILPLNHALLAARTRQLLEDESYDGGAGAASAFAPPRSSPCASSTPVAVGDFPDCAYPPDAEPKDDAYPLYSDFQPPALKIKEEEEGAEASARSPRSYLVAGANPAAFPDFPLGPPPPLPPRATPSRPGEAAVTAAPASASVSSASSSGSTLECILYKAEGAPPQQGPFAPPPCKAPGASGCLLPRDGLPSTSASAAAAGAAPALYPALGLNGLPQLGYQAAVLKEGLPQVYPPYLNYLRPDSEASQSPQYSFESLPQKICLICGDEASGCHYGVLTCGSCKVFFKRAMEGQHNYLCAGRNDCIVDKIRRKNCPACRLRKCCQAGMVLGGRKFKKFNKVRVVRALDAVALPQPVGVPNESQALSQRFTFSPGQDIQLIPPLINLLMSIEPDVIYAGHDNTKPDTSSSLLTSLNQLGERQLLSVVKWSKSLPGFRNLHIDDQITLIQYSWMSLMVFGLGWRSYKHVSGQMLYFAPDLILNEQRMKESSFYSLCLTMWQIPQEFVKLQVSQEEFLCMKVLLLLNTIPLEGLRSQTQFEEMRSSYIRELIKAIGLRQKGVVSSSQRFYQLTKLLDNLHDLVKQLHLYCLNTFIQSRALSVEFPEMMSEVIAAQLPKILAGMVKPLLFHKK

[16] = molecular target: Serotonin 2 (5-HT2) receptor (Homo sapiens) (UniProt P41595+P28223+P28335); assay: Inhibition of Serotonin 5-HT2 receptor (unknown origin) at 10 uM relative to control; type: protein assay; how it was run: as §5
[17] = molecular target: 5-hydroxytryptamine receptor 2B (Homo sapiens) (UniProt P41595); assay: Inhibition of Serotonin 5-HT2B receptor (unknown origin) at 10 uM relative to control; how it was run: as §5
Chain of 5-hydroxytryptamine receptor 2B (Homo sapiens) (P41595 whole entry): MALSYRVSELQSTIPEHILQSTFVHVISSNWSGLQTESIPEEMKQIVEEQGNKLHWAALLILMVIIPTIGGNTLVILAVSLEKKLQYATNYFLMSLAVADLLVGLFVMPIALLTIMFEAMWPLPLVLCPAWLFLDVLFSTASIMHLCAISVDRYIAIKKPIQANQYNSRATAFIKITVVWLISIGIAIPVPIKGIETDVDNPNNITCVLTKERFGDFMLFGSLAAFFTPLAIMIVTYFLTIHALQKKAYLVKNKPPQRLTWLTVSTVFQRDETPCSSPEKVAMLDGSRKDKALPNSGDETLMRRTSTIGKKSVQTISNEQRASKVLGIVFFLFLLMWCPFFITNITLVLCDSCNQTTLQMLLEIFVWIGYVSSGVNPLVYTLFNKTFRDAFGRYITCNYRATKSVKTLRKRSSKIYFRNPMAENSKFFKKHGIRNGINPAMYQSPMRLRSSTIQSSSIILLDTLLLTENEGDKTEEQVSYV

[18] = molecular target: 5-hydroxytryptamine receptor 4 (Homo sapiens) (UniProt Q13639); assay: Inhibition of Serotonin 5-HT4 receptor (unknown origin) at 10 uM relative to control; how it was run: as §5
[19] = molecular target: Sodium-dependent noradrenaline transporter (Homo sapiens) (UniProt P23975); assay: Inhibition of Norepinephrine transporter (unknown origin) at 10 uM relative to control; how it was run: as §5
Chain of Sodium-dependent noradrenaline transporter (Homo sapiens) (P23975 whole entry): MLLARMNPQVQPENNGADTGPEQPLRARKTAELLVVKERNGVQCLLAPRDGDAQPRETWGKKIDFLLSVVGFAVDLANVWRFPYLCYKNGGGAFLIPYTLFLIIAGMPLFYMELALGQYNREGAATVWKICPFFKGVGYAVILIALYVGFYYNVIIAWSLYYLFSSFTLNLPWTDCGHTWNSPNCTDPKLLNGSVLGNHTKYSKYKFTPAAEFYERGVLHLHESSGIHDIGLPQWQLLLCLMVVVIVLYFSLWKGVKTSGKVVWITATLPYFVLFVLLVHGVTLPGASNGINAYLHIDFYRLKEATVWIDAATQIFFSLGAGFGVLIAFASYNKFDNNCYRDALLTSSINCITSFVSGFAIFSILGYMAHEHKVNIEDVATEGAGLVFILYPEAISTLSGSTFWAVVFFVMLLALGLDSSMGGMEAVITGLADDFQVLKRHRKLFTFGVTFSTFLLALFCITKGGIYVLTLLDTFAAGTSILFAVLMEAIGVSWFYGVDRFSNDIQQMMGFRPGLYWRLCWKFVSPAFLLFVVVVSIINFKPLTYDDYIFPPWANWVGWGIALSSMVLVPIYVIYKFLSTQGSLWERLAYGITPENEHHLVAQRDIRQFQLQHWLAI

[20] = molecular target: Vasopressin V2 receptor (Homo sapiens) (UniProt P30518); assay: Inhibition of Vasopressin V2 receptor (unknown origin) at 10 uM relative to control; how it was run: as §4
Chain of Vasopressin V2 receptor (Homo sapiens) (P30518 whole entry): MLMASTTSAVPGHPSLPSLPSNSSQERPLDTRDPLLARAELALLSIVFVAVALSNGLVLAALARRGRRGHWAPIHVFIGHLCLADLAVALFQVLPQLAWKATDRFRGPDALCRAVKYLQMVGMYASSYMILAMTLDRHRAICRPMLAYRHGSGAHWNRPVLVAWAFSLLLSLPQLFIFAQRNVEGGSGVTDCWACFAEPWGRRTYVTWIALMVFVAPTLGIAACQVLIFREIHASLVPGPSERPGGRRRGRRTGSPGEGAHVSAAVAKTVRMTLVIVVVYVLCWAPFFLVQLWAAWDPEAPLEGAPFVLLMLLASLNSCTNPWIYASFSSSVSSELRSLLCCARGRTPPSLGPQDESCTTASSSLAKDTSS

[21] = molecular target: T1, G protein-coupled receptor 52 (Rattus norvegicus); assay: Agonist activity at GPR52 in rat Striatal neuron assessed as increase in Egr-2 mRNA expression by RT-PCR analysis; type: cell-based; conditions: filed as agonist
How it was run: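 Rat primary striatal neurons (E18–19), used at DIV 13–16. Treated in HBSS with 5 mM HEPES pH 7.5 and 0.5% fatty-acid-free BSA for 15 or 60 min at 37 °C. Cells were homogenized in RLT buffer and IEG mRNA was quantified by qPCR using absolute or ΔΔCt relative quantification.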

[22] = molecular target: T1, G protein-coupled receptor 52 (Rattus norvegicus); assay: Agonist activity at GPR52 in rat Striatal neuron assessed as increase in NMDA-stimulated GABA release […] followed by NMDA-stimulation and measured after 20 mins by scintillation counter analysis; type: cell-based; conditions: filed as agonist, time 60.0 min
Mus musculus [23] = assay: Antipsychotic activity in C57BL/6N mouse assessed as increase in c-fos positive cells in dorsolateral striatum at 30 mg/kg, po measured for 2 hrs by immunohistochemistry analysis; type: functional, organism-based
Mus musculus [24] = assay: Antipsychotic activity in C57BL/6N mouse assessed as increase in Arc mRNA expression at 3 to 100 mg/kg, po measured for 1 hr by qPCR analysis; type: functional, organism-based; conditions: dose 3-100 mg/kg
How it was run: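 Mice dosed orally at 3–100 mg/kg or vehicle. Tissues taken 1 h post-dose, NAc shell and striatum dissected, frozen on dry ice. IEG mRNA quantified by qPCR (absolute or ΔΔCt); n = 5–6; mean ± SEM.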

Rattus norvegicus [25] = assay: Pro-cognitive activity in Long-Evans rat assessed as increase in exploration time for novel object at 3 to 10 mg/kg, po measured after 3 mins by NORT test; type: functional, organism-based; conditions: dose 3-10 mg/kg
How it was run: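 Male Long-Evans rats (7 weeks) were habituated to a 40 × 40 × 50 cm box for 10 min. The acquisition trial was 3 min with two identical objects. Oral dosing at 3 or 10 mg/kg followed immediately after acquisition. The 3-min retention trial, with one familiar and one novel object, ran 48 h later. Exploration was hand-scored by a blinded scorer, and NDI = novel/total × 100. n = 10.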

Rattus norvegicus [26] = assay: Pro-cognitive activity in Long-Evans rat at10 mg/kg, po measured after 1 hr by radial arm maze test; type: functional, organism-based; conditions: dose 10.0 mg/kg
How it was run: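 Male Long-Evans rats (9 weeks) were trained on the radial arm maze until they made fewer than two errors on two consecutive days. Errors were re-entries into arms or uneaten pellets, within 5 min. Oral 10 mg/kg or vehicle was given 1 h pretest, and MK-801 0.08 mg/kg s.c. or saline 30 min pretest. Scoring was blinded. n = 8–14.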

Question: With `Cc1cc(-n2nc(Cc3cc(F)cc(C(F)(F)F)c3)nc2C)ccc1C(N)=O` [TP-024] as the molecule, how does the Activity [1] read?
Answer: inactive

Question: What about the Activity [2] of the same molecule?
Answer: inactive

Question: And the inhibition (Homo sapiens [3])?
Answer: -1%

Question: And the inhibition [4]?
Answer: 4%

Question: And the inhibition [5]?
Answer: -5%

Question: What about the inhibition at 10 µM [6] of the same molecule?
Answer: 6%

Question: And the inhibition [7]?
Answer: -3%

Question: And the inhibition [8]?
Answer: 24%

Question: And the inhibition [9]?
Answer: 0%

Question: And the inhibition [10]?
Answer: 33%

Question: And the inhibition [11]?
Answer: -5%

Question: And the inhibition (Homo sapiens [12])?
Answer: -4%

Question: What about the inhibition [13] of the same molecule?
Answer: -6%

Question: And the inhibition [14]?
Answer: -10%

Question: And the inhibition [15]?
Answer: 4%

Question: What about the inhibition [16] of the same molecule?
Answer: 14%

Question: And the inhibition [17]?
Answer: 6%

Question: And the inhibition [18]?
Answer: 4%

Question: And the inhibition [19]?
Answer: 10%

Question: What about the inhibition [20] of the same molecule?
Answer: -1%

Question: What about the Activity [21] of the same molecule?
Answer: Active

Question: And the Activity [22]?
Answer: Active

Question: And the Activity (Mus musculus [23])?
Answer: inactive

Question: What about the Activity (Mus musculus [24]) of the same molecule?
Answer: Active

Question: And the Activity (Rattus norvegicus [25])?
Answer: Active

Question: What about the Activity (Rattus norvegicus [26]) of the same molecule?
Answer: Active
